Structures are written as SMILES. The source made the active and inactive calls. The calls are words filed in the database; no cut-off is given here.

What all share (format): tissue-based
Holding throughout (conditions): Oryctolagus cuniculus, target entry is the homologue from another species

In experiment [1] the target is 5-hydroxytryptamine receptor 1B (Homo sapiens) (UniProt P28222). Nature of the experiment: Dissociation equilibrium constant against the vascular 5-hydroxytryptamine 1B like receptor in the rabbit saphenous vein. Put shortly: (§1)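 Saphenous vein rings (4–5 mm) from male New Zealand white rabbits, killed with pentobarbitone 80 mg/kg iv and exsanguination, mounted on tungsten wires. Phenoxybenzamine 0.3 μM for 30 min, washed out, 1 μM 5HT viability check. Cumulative 5HT curve, then after 60 min recovery a test compound curve. Non-agonists tested as 5HT antagonists, giving apparent pKB.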
Sequence of 5-hydroxytryptamine receptor 1B (Homo sapiens) (P28222 whole entry): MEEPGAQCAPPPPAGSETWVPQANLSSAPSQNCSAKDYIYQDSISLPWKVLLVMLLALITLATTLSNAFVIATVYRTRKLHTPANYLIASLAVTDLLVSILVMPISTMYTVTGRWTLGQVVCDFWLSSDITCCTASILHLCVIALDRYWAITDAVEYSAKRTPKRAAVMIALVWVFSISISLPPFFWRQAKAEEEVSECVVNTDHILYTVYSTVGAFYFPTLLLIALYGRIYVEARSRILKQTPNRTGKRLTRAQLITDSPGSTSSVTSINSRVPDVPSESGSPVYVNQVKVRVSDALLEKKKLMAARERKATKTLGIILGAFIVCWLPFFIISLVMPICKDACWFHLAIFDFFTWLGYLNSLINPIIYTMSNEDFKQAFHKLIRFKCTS

Experiment [2] concerns the target 5-hydroxytryptamine receptor 2A (Homo sapiens) (UniProt P28223). As to the kind of experiment: Dissociation equilibrium constant against the vascular 5-hydroxytryptamine 2A receptor in the rabbit […] aorta.
Experiment [3] has as its target 5-hydroxytryptamine receptor 1B (Homo sapiens) (UniProt P28222). As to the kind of experiment: The dissociation equilibrium constant (pKB=-log KB) of compound was determined against the vascular 5-hydroxytryptamine 1B like receptor in the rabbit saphenous vein(RbSV); NS=non surmountable. Put shortly:
as §1

Sequence of 5-hydroxytryptamine receptor 2A (Homo sapiens) (P28223 whole entry): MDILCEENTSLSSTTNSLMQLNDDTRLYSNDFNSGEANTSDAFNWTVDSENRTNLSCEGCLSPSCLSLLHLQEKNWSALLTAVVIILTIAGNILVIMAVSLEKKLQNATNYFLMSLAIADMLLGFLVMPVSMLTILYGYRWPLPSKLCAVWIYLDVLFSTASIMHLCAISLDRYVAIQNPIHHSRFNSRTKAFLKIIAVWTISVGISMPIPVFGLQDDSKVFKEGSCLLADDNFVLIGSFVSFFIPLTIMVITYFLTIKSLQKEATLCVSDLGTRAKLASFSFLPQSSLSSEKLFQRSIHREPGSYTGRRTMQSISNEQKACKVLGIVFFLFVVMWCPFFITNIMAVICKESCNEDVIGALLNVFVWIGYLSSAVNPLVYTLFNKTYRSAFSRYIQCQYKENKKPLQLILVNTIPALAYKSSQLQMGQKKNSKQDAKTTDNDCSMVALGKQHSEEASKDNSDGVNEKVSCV

Take `CC(C)OC(=O)c1[nH]c2ccc(CCN3C(=O)NC(C)(C)C3=O)cc2c1-c1ccncc1`: the negative logarithm of the KB (pKB) in experiment [1] was 5.25; in experiment [2], < 5.
On the same counts, the results for `COC(=O)c1[nH]c2ccc(CN3C(=O)NC(C)(C)C3=O)cc2c1CCN(C)C` are 6.45 and 5.03.
Turning to `CCOC(=O)c1[nH]c2ccc(CCN3C(=O)CNC3=O)cc2c1-c1ccncc1`, the pKB in experiment [1] was 5.29; in experiment [2], < 5.
Turning to `CC(C)OC(=O)c1[nH]c2ccc(CN3C(=O)NC(C)(C)C3=O)cc2c1CCN(C)C`, the pKB in experiment [1] and in experiment [2] was 5.62 each time.
As to `CN(C)CCc1c(C(=O)OCc2ccccc2)[nH]c2ccc(CCN3C(=O)CNC3=O)cc12`, the pKB in experiment [1] worked out at 7.91; in experiment [2], 7.3.
As to `CCOC(=O)c1[nH]c2ccc(CCC3COC(=O)N3)cc2c1CCN(C)C` (stereo unspecified), the pKB in experiment [1] came out at 7.21; in experiment [2], 6.76.
On the same counts, the results for `CCOC(=O)c1[nH]c2ccc(CCN3C(=O)CCC3=O)cc2c1CCN(C)C` are 6.78 and 6.3.
On the same counts, the results for `CCOC(=O)c1[nH]c2ccc(CN3C(=O)CNC3=O)cc2c1CCN(C)C` are 5.32 and 5.86.
On the same counts, the results for `COC(=O)c1[nH]c2ccc(CCN3C(=O)NC(C)(C)C3=O)cc2c1CCN(C)C` are 6.88 and 5.02.
Turning to `CCOC(=O)c1[nH]c2ccc(CCN3C(=O)c4ccccc4C3=O)cc2c1CCN(C)C`, the pKB in experiment [1] was determined as 7.54; in experiment [2] it was 6.26.
On the same counts, the results for `CC(C)OC(=O)c1[nH]c2ccc(CCN3C(=O)NC(C)(C)C3=O)cc2c1CCN(C)C` are 6.82 and 5.8.
On the same counts, the results for `CN(C)CCc1c(C(=O)OC2CCCCC2)[nH]c2ccc(CCN3C(=O)NC(C)(C)C3=O)cc12` are 5.95 and 4.77.
For `COC(=O)c1[nH]c2ccc(CCN3CCOC3=O)cc2c1CCN(C)C`, in that order: 6 and < 5.
Turning to `CN(C)CCc1c(C(N)=O)[nH]c2ccc(CC3COC(=O)N3)cc12` (stereo unspecified), the values for the pKB in experiment [1] and in experiment [2] were 4.75 and < 4.5, respectively.
Regarding `CC(C)OC(=O)c1[nH]c2ccc(CCN3C(=O)CNC3=O)cc2c1CCN(C)C`, the pKB in experiment [1] is 6.85; in experiment [2], 6.57.
On to `COC(=O)c1[nH]c2ccc(CCN3C(=O)CNC3=O)cc2c1CCN(C)C`, for which the results for the pKB in experiment [1] and in experiment [2] were 6.97 and < 5, respectively.
For `CCOC(=O)c1[nH]c2ccc(CCN3C(=O)CSC3=O)cc2c1CCN(C)C`, in that order: 7.72 and 7.56.
On the same counts, the results for `CCOC(=O)c1[nH]c2ccc(CCN3CCCC3=O)cc2c1CCN(C)C` are 6.1 and 5.5.
For `CN(C)CCc1c(Br)[nH]c2ccc(CC3COC(=O)N3)cc12` (stereo unspecified), in that order: 5.86 and < 5.
Consider `COC(=O)c1[nH]c2ccc(CCC3COC(=O)N3)cc2c1CCN(C)C` (stereo unspecified), for which the pKB in experiment [1] turned out to be 6.61; in experiment [2], 5.88.
For `CCOC(=O)c1[nH]c2ccc(CN3C(=O)NC(C)(C)C3=O)cc2c1CCN(C)C`, in that order: 6.54 and 5.52.
For `CCOC(=O)c1[nH]c2ccc(CCN3C(=O)CNC3=O)cc2c1C1CCN(C)CC1`, in that order: < 5 and < 5.
With `COC(=O)c1[nH]c2ccc(CN3C(=O)CNC3=O)cc2c1CCN(C)C`, the pKB came out at 5.41 in experiment [1] and 5.15 in experiment [2].
On the same counts, the results for `CCOC(=O)c1[nH]c2ccc(CCN3C(=O)NC(C)(C)C3=O)cc2c1CCN(C)C` are 7.34 and 5.23.
As for `COC(=O)c1[nH]c2ccc(CCN3C(=O)CNC3=O)cc2c1-c1ccncc1`, in experiment [3], the pKB result is “inactive”. In addition, in experiment [2], the pKB is < 5.
`CN(C)CCc1c(C(=O)O)[nH]c2ccc(CCN3C(=O)CNC3=O)cc12`: the pKB in experiment [1] was 6.17; in experiment [2], < 5.
For `CCOC(=O)c1[nH]c2ccc(CCN3C(=O)CNC3=O)cc2c1C1=CCN(C)CC1`, in that order: 5.88 and < 5.
For `CCOC(=O)c1[nH]c2ccc(CCN3C(=O)c4ccccc4C3=O)cc2c1C1=CCN(C)CC1`, in that order: 6.42 and 5.02.
On the same counts, the results for `CC(C)OC(=O)c1[nH]c2ccc(CCN3C(=O)NC(C)(C)C3=O)cc2c1C1=CCN(C)CC1` are 6.34 and < 5.
Regarding `CN(C)CCc1c(C#N)[nH]c2ccc(CC3COC(=O)N3)cc12` (stereo unspecified), the figures for the pKB in experiment [1] and in experiment [2] were 4.8 and 4.6, respectively.
`CCOC(=O)c1[nH]c2ccc(CCC3NC(=O)N(C)C3=O)cc2c1CCN(C)C` (stereo unspecified): the pKB in experiment [1] was determined as 7.3; in experiment [2] it was 6.2.
For `CCOC(=O)c1[nH]c2ccc(CC3COC(=O)N3)cc2c1CCN(C)C` (stereo unspecified), the values for the pKB in experiment [1] and in experiment [2] were 6.12 and 5.66, respectively.
For the molecule `COC(=O)c1[nH]c2ccc(CCN3C(=O)c4ccccc4C3=O)cc2c1CCN(C)C`, the pKB in experiment [1] came out at 7.39; in experiment [2], 5.66.

What is called pKB is the negative decadic logarithm of the KB, by convention in mol/L.

Values taken from ChEMBL document CHEMBL1130209, “A novel series of 2,5-substituted tryptamine derivatives as vascular 5HT1B/1D receptor antagonists” (J Med Chem, 1997).
